Laboratory results: PubChem BioAssay
Active and inactive are the calls of the source.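 Rule for the calls, unless noted: active = visually confirmed hit in the image check and inhibition above 20%; inconclusive = visually confirmed hit but inhibition not above 20%; inactive = no visual hit in the image check.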

Experiments:
[1] = inhibitors of TNFa-induced NFkB p65 translocation, primary screen, imaging, HUVEC, MLSMR starter and 10KST1 sets (AID 438;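 active = inhibition above 20% together with a positive visual image hit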;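 note: compound added about 3h40 before a 20 min TNFalpha stimulation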;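 for inhibition: signal is the nuclear over cytoplasmic p65 intensity ratio per well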); details: HUVEC TNFa-induced p65 nuclear translocation; cell count: measured here: nuclei count (cytotoxicity indicator), at 2.08 µM; inhibition: at 2 µM, stronger effect = higher value, 0% TNFa-plus-vehicle, 100% no-TNFa wells
[2] = reduction of polyQ htt aggregates in cells – imaging, exon1htt(103Q)mCFP cells, high-content imaging, primary screen (AID 483;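 active = visual image review flags a hit and inhibition of aggregation exceeds 20%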;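 note: compound exposure lasted 3 days before fixation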;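 for nuclei count: percent of the per-plate median nuclei count of sample wells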); details: exon1htt(103Q)mCFP cell line, aggregate imaging, at 2 µM; inhibition of aggregation: stronger effect = higher value; nuclei count: measured here: cell count, toxicity
[3] = endothelial E-selectin expression blockers – imaging, HUVEC, immunofluorescence, MLSMR starter and 10KST1 sets, primary screen (AID 487); details: HUVEC TNFalpha-induced E-selectin immunofluorescence imaging, at 2 µM; inhibition: stronger effect = higher value; nuclei count: measured here: cell number, toxicity;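 for inhibition: signal is fraction of cell area covered by stained E-selectin grains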;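 for nuclei count: 100% = median nuclei count of all wells on the same plate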
[4] = target: Voltage-gated potassium channel subunit beta-2 (Rattus norvegicus) (UniProt P62483); test: inhibitors of rat Kvbeta2 reductase activity – biochemical, NADPH fluorescence, primary screen (AID 622;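 active = fluorescence slope higher than the sample average by over 3 SD, cut at about -0.22 in these data, passing the limit was not always enough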;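 note: slope of raw intensity against log time taken from 70 to 1610 s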); details: recombinant KvBeta, 4-cyanobenzaldehyde reduction, at 10 µM, stronger effect = higher value
Voltage-gated potassium channel subunit beta-2 (Rattus norvegicus), sequence (P62483 whole entry, looked up): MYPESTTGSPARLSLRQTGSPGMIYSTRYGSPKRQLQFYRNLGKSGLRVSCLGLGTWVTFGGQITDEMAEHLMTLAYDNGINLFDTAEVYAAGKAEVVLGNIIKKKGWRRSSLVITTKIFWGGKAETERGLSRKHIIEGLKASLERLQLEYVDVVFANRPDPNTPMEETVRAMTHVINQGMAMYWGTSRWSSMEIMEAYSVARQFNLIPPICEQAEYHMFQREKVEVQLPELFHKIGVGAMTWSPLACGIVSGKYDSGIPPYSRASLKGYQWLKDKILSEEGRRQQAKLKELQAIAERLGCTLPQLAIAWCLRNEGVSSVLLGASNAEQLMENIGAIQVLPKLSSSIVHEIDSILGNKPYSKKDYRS

[5] = target: Voltage-gated potassium channel subunit beta-2 (Rattus norvegicus) (UniProt P62483); test: enhancers of rat Kvbeta2 NADPH turnover – biochemical, NADPH fluorescence, primary screen (AID 623;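 active = NADPH fluorescence slope more negative than the mean of all samples by about 3 SD, 99.7% confidence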;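 note: fluorescence intensity change per second fitted from 20 to 320 s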); details: Recombinant KvBeta, NADPH fluorescence decrease slope, 10 min; at 10 µM; stronger effect = lower value
[6] = target: Muscarinic acetylcholine receptor M4 (Homo sapiens) (UniProt P08173); test: M4-linked GIRK flux change, two-sided – cell-based, HEK293 M4/GIRK, thallium flux, BTC-AM, M4 allosteric agonist project, primary screen (AID 625;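 active = fluorescence slope after compound addition differing from the mean of all tested samples at 99.7% confidence, mostly higher but some lower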;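 note: thallium influx through GIRK channels coupled to M4 in HEK293 cells with BTC-AM dye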); details: at 10 µM, actives lie on both sides
Muscarinic acetylcholine receptor M4 (Homo sapiens), sequence (P08173 whole entry, looked up): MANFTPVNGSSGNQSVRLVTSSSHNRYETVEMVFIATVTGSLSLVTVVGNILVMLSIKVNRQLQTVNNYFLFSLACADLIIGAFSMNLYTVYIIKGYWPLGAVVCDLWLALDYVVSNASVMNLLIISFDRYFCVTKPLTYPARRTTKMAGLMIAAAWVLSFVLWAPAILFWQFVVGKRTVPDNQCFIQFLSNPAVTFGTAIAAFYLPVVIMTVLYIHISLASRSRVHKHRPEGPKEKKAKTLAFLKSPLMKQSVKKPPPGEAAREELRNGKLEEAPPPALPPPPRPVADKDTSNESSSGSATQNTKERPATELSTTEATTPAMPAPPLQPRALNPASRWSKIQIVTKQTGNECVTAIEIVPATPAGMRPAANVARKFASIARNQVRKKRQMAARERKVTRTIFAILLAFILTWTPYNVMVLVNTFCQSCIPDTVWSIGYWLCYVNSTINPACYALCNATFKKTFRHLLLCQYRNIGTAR
In short: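 Material – HEK293 cells with M4 receptor and GIRK channels · Buffer or medium – pH 7.3 thallium assay buffer · Doses – one dose, 10 µM final · Timing – cells overnight at 37 °C, BTC-AM loading 1 h, reads 2 min total · Measured by – kinetic fluorescence with BTC-AM dye · Controls – carbachol and DMSO controls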

[7] = blockers of RIG-like receptor reporter activation – cell-based, Sendai virus stimulus, luciferase, 10K MLSCN set, TLR/RLR signaling modifier project, primary screen (AID 602276;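 active = inhibition at or above 50% at 10 µM; inactive = inhibition below 50%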;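 note: firefly luciferase from ISG56 promoter only with Renilla not read in this screen; 0% = Sendai virus plus DMSO and 100% = medium plus DMSO without virus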); details: HEK293 RL24 IRF3 luciferase reporter, at 10 µM, stronger effect = higher value
[8] = TLR3 IRF3 reporter activation blockers – cell-based, poly I:C stimulus, luciferase, 10K MLSCN set, primary screen (AID 602277;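 active = inhibition of the reporter signal at or above 50%; inactive = inhibition below 50%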); details: HEK293-TLR3 RL24 IRF3 luciferase reporter, at 10 µM, stronger effect = higher value

SMILES	cell count [1]	inhibition [1]	inhibition of aggregation [2]	nuclei count [2] [%]	inhibition [3]	nuclei count [3] [%]	fluorescence slope [4]	NADPH fluorescence slope [5]	fluorescence slope [6]	inhibition [7]	inhibition [8]
COC(=O)c1[nH]c(C)c(/C(O)=C2\C(=O)C(=O)N(CCCN3CCOCC3)C2c2ccccn2)c1C (centres undefined)	814	0.6% (inactive)	14.2% (inactive)	110	-1.3% (inactive)	113	-0.473 (inactive)	-2.7e-06 (inactive)	0.00368 (inactive)	12.3% (inactive)	9.49% (inactive)
CC(=O)c1c(C)nc(C)nc1NC(=O)Cc1ccccc1	234	-4.4% (inactive)	37.5% (inactive)	79.9	2.9% (inactive)	84.4	-0.566 (inactive)	-4.2e-05 (inactive)	0.00735 (inactive)	12.7% (inactive)	20.5% (inactive)
CCSc1nc2c(c(=O)n(C)c(=O)n2C)n1Cc1ccc(Cl)cc1	440	3.3% (inactive)	0.4% (inactive)	106	-15.6% (inactive)	112	-0.527 (inactive)	-4.7e-05 (inactive)	0.00489 (inactive)	11.8% (inactive)	4.67% (inactive)
COc1ccc(NC(=O)CCCN2C(=O)C3C4C=CC(C4)C3C2=O)c(OC)c1 (centres undefined)	554	-1.8% (inactive)	5.1% (inactive)	94.8	49.6% (inactive)	62.2	-0.554 (inactive)	-2.9e-05 (inactive)	0.00549 (inactive)	9.13% (inactive)	20.8% (inactive)
Cc1ccc2nc(SC(C)C(=O)N3CCCC3)[nH]c2c1 (centres undefined)	467	0% (inactive)	9.4% (inactive)	75.7	-59.3% (inactive)	112	-0.478 (inactive)	6e-05 (inactive)	0.00661 (inactive)	-21.2% (inactive)	-39.7% (inactive)
O=C(Nc1ccccc1N1CCN(C(=O)c2ccc(Cl)cc2)CC1)c1cc2ccccc2o1	424	0% (inactive)	-5.5% (inactive)	101	-108% (inactive)	104	-0.549 (inactive)	-6.3e-06 (inactive)	0.00626 (inactive)	1.02% (inactive)	17% (inactive)
COC(=O)C1(C(=O)OC)Sc2ccccc2C1=O	427	-11.6% (inactive)	12.5% (inactive)	75.3	30.1% (inactive)	97.1	-0.571 (inactive)	1.6e-05 (inactive)	0.0074 (inactive)	13% (inactive)	17.2% (inactive)
Cc1ccc(NC(=O)C2CCCN2C(=O)Oc2ccccc2)cc1 (centres undefined)	344	6% (inactive)	3.9% (inactive)	88.6	26.5% (inactive)	79.2	-0.41 (inactive)	-6.8e-06 (inactive)	0.00654 (inactive)	5.65% (inactive)	12.3% (inactive)
Cc1cc(NC(=O)c2ccc3nc(-c4ccccc4)c(-c4ccccc4)nc3c2)no1	536	-0.9% (inactive)	-14.8% (inactive)	102	-66.9% (inactive)	106	-0.463 (inactive)	-2.8e-05 (inactive)	0.00551 (inactive)	-16% (inactive)	-16.7% (inactive)
CCOC(=O)N1CCN(S(=O)(=O)c2ccc(Br)s2)CC1	350	-8.6% (inactive)	-13.3% (inactive)	84.3	-27.3% (inactive)	98.6	-0.553 (inactive)	-1.3e-06 (inactive)	0.00427 (inactive)	21.3% (inactive)	11.6% (inactive)
CC(NC(=O)c1ccco1)C(c1cccs1)N1CCN(c2ccc(F)cc2)CC1 (centres undefined)	519	-0.2% (inactive)	-0.1% (inactive)	82	-22.2% (inactive)	114	-0.489 (inactive)	0.000157 (inactive)	0.00654 (inactive)	11.9% (inactive)	12.2% (inactive)
O=C1c2oc3ccccc3c(=O)c2C(c2ccccn2)N1Cc1ccccc1 (centres undefined)	440	-8.7% (inactive)	1.8% (inactive)	106	-49.4% (inactive)	125	-0.563 (inactive)	-9.3e-06 (inactive)	0.00477 (inactive)	-16.4% (inactive)	-22.3% (inactive)
O=C(CCn1nc(-c2ccc(Cl)cc2)ccc1=O)N1CCN(c2ccccn2)CC1	244	-0.9% (inactive)	26.9% (inactive)	100	36.1% (inactive)	98.7	-0.582 (inactive)	-8.6e-06 (inactive)	0.00547 (inactive)	7.53% (inactive)	10.9% (inactive)
O=C(Cc1cccs1)Nc1ccccc1C(=O)O	365	2.6% (inactive)	13.3% (inactive)	99.5	-7.6% (inactive)	113	-0.524 (inactive)	-3.3e-05 (inactive)	0.00502 (inactive)	-8.52% (inactive)	-27.9% (inactive)
CCn1c(=O)n(CC(=O)NCc2ccccc2OC)c(=O)c2ccccc21	467	-30.1% (inactive)	-16.5% (inactive)	100	-106% (inactive)	92	-0.555 (inactive)	-4.7e-05 (inactive)	0.00528 (inactive)	18.2% (inactive)	23.1% (inactive)
COc1cc(C(=O)N2c3ccccc3CC2C)cc(OC)c1OC (centres undefined)	348	4.3% (inactive)	-6.3% (inactive)	89	-13.9% (inactive)	113	-0.296 (inactive)	-2.6e-05 (inactive)	0.0071 (inactive)	17.5% (inactive)	33.5% (inactive)
CCOC(=O)C1CCN(c2c(NCCCN(CC)c3ccccc3)c(=O)c2=O)CC1	266	5.2% (inactive)	8.3% (inactive)	97.6	-20.2% (inactive)	95.4	-0.43 (inactive)	-0.000398 (inactive)	0.00476 (inactive)	2.28% (inactive)	9.33% (inactive)
CCOC(=O)c1nn(-c2sc(C(=O)OC)c(C)c2C(=O)OC)cc1O	449	-6.2% (inactive)	1% (inactive)	94.5	0.1% (inactive)	108	-0.518 (inactive)	-3.7e-05 (inactive)	0.00503 (inactive)	20.5% (inactive)	24.1% (inactive)
Cc1ccc(CC23CN4CCN(CC(C4)C2O)C3)c(C)c1 (centres undefined)	435	0% (inactive)	2% (inactive)	107	-40.9% (inactive)	116	-0.494 (inactive)	-2.9e-05 (inactive)	0.0044 (inactive)	18.9% (inactive)	14.1% (inactive)
